2 compounds from ChEMBL document CHEMBL1144537, “Synthesis of a non-cationic, water-soluble perylenetetracarboxylic diimide and its interactions with G-quadruplex-forming DNA” (Bioorg Med Chem, 2007) can be followed below.

The term Kd denotes the free concentration of one partner at which half of the binding sites on the other are occupied at equilibrium, for simple one-to-one binding. A lower Kd goes with a tighter complex.

Active and inactive are the calls of the source. The calls are words filed in the database; no cut-off is given here. Where only a bound is given, the exact number is not on record here.

A short description of experiment [1]: Binding affinity to 32 base containing human telomeric repeat G-rich ssDNA by fluorescence quenching assay. In short, it runs like this: (§1)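 Ligand held at fixed 34–168 nM in 10 mM Tris–HCl (pH 8.0) with 100 mM KCl and 1 mM EDTA, then titrated with G-rich strand, C-rich complement, or duplex made by mixing both. Each addition mixed 2 min at 25 °C. Excitation 450 nm; quenching at 545 nm read. Kd fitted by nonlinear least squares to non-interacting-site mass-action model; triplicate titrations, mean ± SD.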

The nature of experiment [2]: Binding affinity to human double stranded nuclease hypersensitive region of c-MYC gene NHE-27 by fluorescence quenching assay. In short, it runs like this:
as §1

The species entered for experiment [3] is Homo sapiens. The experiment can be described thus: Induction of dimer formation in human nuclease hypersensitive region of c-MYC gene NHE-27 G-rich ssDNA.
Experiment [4] in a line: Binding affinity to human nuclease hypersensitive region of c-MYC gene NHE-27 by fluorescence quenching assay. In short, it runs like this: as §1
For experiment [5], the species on record is Homo sapiens. Put plainly: Induction of dimer formation in human telomeric repeat 2HTR G-rich ssDNA.
A short description of experiment [6]: Binding affinity to 32 base containing complementary human telomeric repeat C-rich ssDNA by fluorescence quenching assay. In short, it runs like this: as §1
Experiment [7] can be described thus: Binding affinity to double stranded human telomeric repeat by fluorescence quenching assay. In short, it runs like this:
as §1

The species named for experiment [8] is Homo sapiens. The experiment can be described thus: Induction of tetramer formation in human nuclease hypersensitive region of c-MYC gene NHE-27 G-rich ssDNA.
The species named for experiment [9] is Homo sapiens. The experiment can be described thus: Induction of tetramer formation in human telomeric repeat 2HTR G-rich ssDNA.
The nature of experiment [10]: Binding affinity to complementary nuclease hypersensitive region of c-MYC gene NHE-27 by fluorescence quenching assay. Set-up: species or system Homo sapiens. A digest of the protocol: as §1

Regarding `O=C1c2ccc3c4ccc5c6c(ccc(c7ccc(c2c37)C(=O)N1CCN1CCCCC1)c64)C(=O)N(CCN1CCCCC1)C5=O`, the dissociation constant Kd in [1] was 3.4 nM; in [2] it was 6.6 nM; in experiment [4], 5.5 nM; in experiment [6], 10 nM; in [7] it was 30 nM. In addition, the outcome in experiment [3], in [5], in experiment [8] and in experiment [9] was Active.

On to `COCCOCCOCC(COCCOCCOC)N1C(=O)c2ccc3c4ccc5c6c(ccc(c7ccc(c2c37)C1=O)c64)C(=O)N(C(COCCOCCOC)COCCOCCOC)C5=O`, for which the Kd in experiment [1] is over 20000 nM; in experiment [2] it was 14800 nM; in [4], 980 nM; in experiment [6], over 20000 nM; in [7] it was over 20000 nM; in experiment [10] it was over 20000 nM. In addition, the outcome in experiment [3], in [5], in [8] and in experiment [9] was inactive.
